Source: ChEMBL document CHEMBL1154352, “Toll-like receptor 7 selective synthetic oligoribonucleotide agonists: synthesis and structure-activity relationship studies” (J Med Chem, 2009)
Calls of active or inactive are those of the source. The rule behind the calls is not given here.

Experiments:
PBMC [1] = experiment: Immunomodulatory activity in human PBMC assessed as induction of IL1-beta at 50 ug/ml after 24 hrs; assay type: functional, cell-based
In short: (§1)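 Human PBMCs plated at 5 × 10^6 cells/mL; compounds dissolved in PBS added at various concentrations, 37 °C for 24 h. Supernatant cytokines/chemokines quantified with human Luminex multiplex kit.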

Homo sapiens [2] = organism: Homo sapiens; experiment: Immunostimulatory activity in human pDC assessed as induction of IL6 at 100 ug/ml after 24 hrs; assay type: functional
In short: (§2)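 Human pDCs plated at 1 × 10^6 cells/mL; compounds in PBS added, 37 °C for 24 h; supernatant cytokines/chemokines by human Luminex multiplex kit.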

Homo sapiens [3] = organism: Homo sapiens; experiment: Immunostimulatory activity in human pDC assessed as induction of IFNalpha at 100 ug/ml after 24 hrs; assay type: functional; in short: as §2
PBMC [4] = experiment: Immunomodulatory activity in human PBMC assessed as induction of IFN-alpha at 100 ug/ml after 24 hrs
Homo sapiens [5] = organism: Homo sapiens; experiment: Immunostimulatory activity in human pDC assessed as induction of IP10 at 100 ug/ml after 24 hrs; assay type: functional; in short: as §2
PBMC [6] = experiment: Immunomodulatory activity in human PBMC assessed as induction of MCP1 at 50 ug/ml after 24 hrs; assay type: functional, cell-based; in short: as §1
PBMC [7] = experiment: Immunomodulatory activity in human PBMC assessed as induction of IL6 at 50 ug/ml after 24 hrs; assay type: functional, cell-based; in short: as §1
Homo sapiens [8] = organism: Homo sapiens; experiment: Immunostimulatory activity in human mDC assessed as induction of IFNalpha at 100 ug/ml after 24 hrs; assay type: functional
In short: (§3)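 Human mDCs isolated from PBMCs by CD19+ B-cell depletion then BDCA1 positive selection; plated at 1 × 10^6 cells/mL, compounds in PBS, 37 °C for 24 h; supernatant cytokines by human Luminex multiplex. Representative of four independent experiments.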

Homo sapiens [9] = organism: Homo sapiens; experiment: Immunostimulatory activity in human mDC assessed as induction of TNFalpha at 100 ug/ml after 24 hrs; assay type: functional; in short: as §3
PBMC [10] = experiment: Immunomodulatory activity in human PBMC assessed as induction of MIP1alpha at 50 ug/ml after 24 hrs; assay type: functional, cell-based; in short: as §1
Homo sapiens [11] = organism: Homo sapiens; experiment: Immunostimulatory activity in human mDC assessed as induction of IL6 at 100 ug/ml after 24 hrs; assay type: functional; in short: as §3
[12] = target: T1, Toll-like receptor 9 (Mus musculus) (UniProt Q9EQU3); experiment: Activation of mouse TLR9 expressed in HEK293 assessed as induction of NF-kappaB activity reporter gene assay; assay type: cell-based
T1 sequence (whole entry): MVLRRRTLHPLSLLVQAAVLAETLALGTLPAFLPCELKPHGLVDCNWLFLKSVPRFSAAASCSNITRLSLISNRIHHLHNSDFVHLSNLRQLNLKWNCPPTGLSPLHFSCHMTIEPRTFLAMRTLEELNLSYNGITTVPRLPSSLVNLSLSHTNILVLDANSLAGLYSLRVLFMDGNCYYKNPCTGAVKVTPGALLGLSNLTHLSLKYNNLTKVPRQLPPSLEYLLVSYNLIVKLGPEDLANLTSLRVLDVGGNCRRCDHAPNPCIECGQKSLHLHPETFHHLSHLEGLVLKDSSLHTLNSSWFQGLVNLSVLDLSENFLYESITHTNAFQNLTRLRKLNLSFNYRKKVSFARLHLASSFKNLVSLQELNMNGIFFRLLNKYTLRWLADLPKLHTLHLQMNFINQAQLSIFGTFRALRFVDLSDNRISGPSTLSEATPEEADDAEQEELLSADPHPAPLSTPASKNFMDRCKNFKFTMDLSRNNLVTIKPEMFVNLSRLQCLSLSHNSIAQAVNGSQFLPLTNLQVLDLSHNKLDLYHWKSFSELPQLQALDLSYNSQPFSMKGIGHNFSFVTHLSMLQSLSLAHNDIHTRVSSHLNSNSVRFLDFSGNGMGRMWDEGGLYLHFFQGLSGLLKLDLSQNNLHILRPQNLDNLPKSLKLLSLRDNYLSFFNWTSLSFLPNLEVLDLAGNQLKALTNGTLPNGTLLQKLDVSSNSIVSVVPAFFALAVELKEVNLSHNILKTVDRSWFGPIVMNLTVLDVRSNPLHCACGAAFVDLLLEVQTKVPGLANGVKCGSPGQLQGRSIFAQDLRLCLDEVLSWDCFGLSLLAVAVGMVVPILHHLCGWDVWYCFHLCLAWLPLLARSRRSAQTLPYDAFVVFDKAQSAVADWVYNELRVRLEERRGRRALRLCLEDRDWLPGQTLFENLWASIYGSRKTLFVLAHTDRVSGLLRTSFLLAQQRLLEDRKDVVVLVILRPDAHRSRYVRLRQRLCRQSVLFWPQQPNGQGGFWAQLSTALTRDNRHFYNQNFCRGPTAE

Homo sapiens [13] = organism: Homo sapiens; experiment: Immunostimulatory activity in human mDC assessed as induction of IP10 at 100 ug/ml after 24 hrs; assay type: functional; in short: as §3
PBMC [14] = experiment: Immunomodulatory activity in human PBMC assessed as induction of IL12 at 100 ug/ml after 24 hrs; assay type: functional, cell-based; in short: as §1
PBMC [15] = experiment: Immunomodulatory activity in human PBMC assessed as induction of IP10 at 50 ug/ml after 24 hrs; assay type: functional, cell-based; in short: as §1
Mus musculus = experiment: Immunomodulatory activity in C57BL/6 mouse assessed as induction of IL12 release at 25 mg/kg, sc after 2 hrs by ELISA; assay type: functional, organism-based; parameters: dose 25 mg/kg
In short: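 Female C57BL/6 wild-type mice, 5–8 weeks old, n=3; compounds given subcutaneously at 10 or 25 mg/kg. Retro-orbital blood at 2 h; serum cytokines by mouse Luminex multiplex or IL-12 ELISA.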

PBMC [16] = experiment: Immunomodulatory activity in human PBMC assessed as induction of MIP1beta at 50 ug/ml after 24 hrs; assay type: functional, cell-based; in short: as §1
PBMC [17] = experiment: Immunomodulatory activity in human PBMC assessed as induction of TNFalpha at 50 ug/ml after 24 hrs; assay type: functional, cell-based; in short: as §1
PBMC [18] = experiment: Immunomodulatory activity in human PBMC assessed as induction of IL12 at 50 ug/ml after 24 hrs; assay type: functional, cell-based; in short: as §1
[19] = target: Toll-like receptor 3 (Homo sapiens) (UniProt O15455); experiment: Activation of human TLR3 expressed in HEK293 assessed as induction of NF-kappaB activity reporter gene assay; assay type: cell-based
Chain of Toll-like receptor 3 (Homo sapiens) (O15455 whole entry): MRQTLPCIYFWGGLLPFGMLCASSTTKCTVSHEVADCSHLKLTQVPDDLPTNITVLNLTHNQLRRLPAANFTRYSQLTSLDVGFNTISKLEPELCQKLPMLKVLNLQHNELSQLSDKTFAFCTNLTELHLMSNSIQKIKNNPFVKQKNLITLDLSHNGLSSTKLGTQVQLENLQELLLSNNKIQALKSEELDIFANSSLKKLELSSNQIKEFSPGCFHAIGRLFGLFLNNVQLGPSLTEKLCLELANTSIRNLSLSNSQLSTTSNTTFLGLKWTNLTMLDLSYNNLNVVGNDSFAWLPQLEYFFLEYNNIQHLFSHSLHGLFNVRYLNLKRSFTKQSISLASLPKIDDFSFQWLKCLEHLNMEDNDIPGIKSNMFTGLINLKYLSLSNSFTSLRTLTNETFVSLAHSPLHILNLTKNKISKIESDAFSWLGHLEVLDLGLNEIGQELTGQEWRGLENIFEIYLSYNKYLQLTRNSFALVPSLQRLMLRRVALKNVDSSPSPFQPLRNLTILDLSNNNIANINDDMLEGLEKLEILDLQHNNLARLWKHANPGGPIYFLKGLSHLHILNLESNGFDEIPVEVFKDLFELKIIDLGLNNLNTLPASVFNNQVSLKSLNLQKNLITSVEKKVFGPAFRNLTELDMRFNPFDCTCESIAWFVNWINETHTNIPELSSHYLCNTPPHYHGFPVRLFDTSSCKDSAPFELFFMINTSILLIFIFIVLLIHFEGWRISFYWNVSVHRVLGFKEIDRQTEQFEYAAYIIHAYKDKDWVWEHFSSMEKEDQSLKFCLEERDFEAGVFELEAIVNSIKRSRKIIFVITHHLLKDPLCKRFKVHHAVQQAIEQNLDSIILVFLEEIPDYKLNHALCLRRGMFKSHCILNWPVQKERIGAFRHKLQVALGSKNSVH

Homo sapiens [20] = organism: Homo sapiens; experiment: Immunostimulatory activity in human mDC assessed as induction of IL12 at 100 ug/ml after 24 hrs; assay type: functional; in short: as §3
PBMC [21] = experiment: Immunomodulatory activity in human PBMC assessed as induction of IFNalpha at 50 ug/ml after 24 hrs; assay type: functional, cell-based; in short: as §1

| Activity [12] | Activity [19] | SMILES | Activity (PBMC [1]) | Activity (Homo sapiens [2]) | Activity (Homo sapiens [3]) | IFN-alpha (PBMC [4]) | Activity (Homo sapiens [5]) | Activity (PBMC [6]) | Activity (PBMC [7]) | Activity (Homo sapiens [8]) | Activity (Homo sapiens [9]) | Activity (PBMC [10]) | Activity (Homo sapiens [11]) | Activity (Homo sapiens [13]) | Activity (PBMC [14]) | Activity (PBMC [15]) | Activity (Mus musculus) | Activity (PBMC [16]) | Activity (PBMC [17]) | Activity (PBMC [18]) | other results |
| --- | --- | --- | --- | --- | --- | --- | --- | --- | --- | --- | --- | --- | --- | --- | --- | --- | --- | --- | --- | --- | --- |
| inactive | inactive | Nc1ccn([C@@H]2O[C@H](COP(O)(=S)O[C@H]3[C@@H](O)[C@H](n4ccc(=O)[nH]c4=O)O[C@@H]3COP(O)(=S)O[C@H]3[C@@H](O)[C@H](n4ccc(=O)[nH]c4=O)O[C@@H]3COP(O)(=S)O[C@H]3[C@@H](O)[C@H](n4ccc(N)nc4=O)O[C@@H]3COP(O)(=S)O[C@H]3[C@@H](O)[C@H](n4ccc5c(=O)[nH]c(N)nc54)O[C@@H]3COP(O)(=S)O[C@H]3[C@@H](O)[C@H](n4ccc(=O)[nH]c4=O)O[C@@H]3COP(O)(=S)O[C@H]3[C@@H](O)[C@H](n4ccc(N)nc4=O)O[C@@H]3COP(O)(=S)O[C@H]3[C@@H](O)[C@H](n4ccc5c(=O)[nH]c(N)nc54)O[C@@H]3COP(O)(=S)O[C@H]3[C@@H](O)[C@H](n4ccc(=O)[nH]c4=O)O[C@@H]3CO)[C@@H](OP(O)(=S)OC[C@H]3O[C@@H](n4ccc(=O)[nH]c4=O)[C@H](O)[C@@H]3OP(O)(=S)OC[C@H]3O[C@@H](n4ccc5c(=O)[nH]c(N)nc54)[C@H](O)[C@@H]3OP(O)(=S)OCC(O)COP(O)(=S)O[C@H]3[C@@H](O)[C@H](n4ccc5c(=O)[nH]c(N)nc54)O[C@@H]3COP(O)(=S)O[C@H]3[C@@H](O)[C@H](n4ccc(=O)[nH]c4=O)O[C@@H]3COP(O)(=S)O[C@H]3[C@@H](O)[C@H](n4ccc(N)nc4=O)O[C@@H]3COP(O)(=S)O[C@H]3[C@@H](O)[C@H](n4ccc(=O)[nH]c4=O)O[C@@H]3COP(O)(=S)O[C@H]3[C@@H](O)[C@H](n4ccc(=O)[nH]c4=O)O[C@@H]3COP(O)(=S)O[C@H]3[C@@H](O)[C@H](n4ccc(N)nc4=O)O[C@@H]3COP(O)(=S)O[C@H]3[C@@H](O)[C@H](n4ccc5c(=O)[nH]c(N)nc54)O[C@@H]3COP(O)(=S)O[C@H]3[C@@H](O)[C@H](n4ccc(=O)[nH]c4=O)O[C@@H]3COP(O)(=S)O[C@H]3[C@@H](O)[C@H](n4ccc(N)nc4=O)O[C@@H]3COP(O)(=S)O[C@H]3[C@@H](O)[C@H](n4ccc5c(=O)[nH]c(N)nc54)O[C@@H]3COP(O)(=S)O[C@H]3[C@@H](O)[C@H](n4ccc(=O)[nH]c4=O)O[C@@H]3CO)[C@H]2O)c(=O)n1 (some centres undefined) | 688 pg/mL | Active | Active | 385 pg/mL | Active | 47400 pg/mL | 5580 pg/mL | Active | Active | 15500 pg/mL | Active | Active | 1110 pg/mL | 167 pg/mL | Active | 27600 pg/mL | 688 pg/mL | 671 pg/mL | Activity (Homo sapiens [20]): Active; Activity (PBMC [21]): 373 pg/mL |
| inactive | inactive | Nc1ccn([C@@H]2O[C@H](COP(=O)(S)O[C@H]3[C@@H](O)[C@H](n4cnc5c(N)ncnc54)O[C@@H]3COP(=O)(S)O[C@H]3[C@@H](O)[C@H](n4ccc5c(=O)[nH]c(N)nc54)O[C@@H]3COP(=O)(S)O[C@H]3[C@@H](O)[C@H](n4ccc(=O)[nH]c4=O)O[C@@H]3COP(=O)(S)O[C@H]3[C@@H](O)[C@H](n4ccc5c(=O)[nH]c(N)nc54)O[C@@H]3COP(=O)(S)O[C@H]3[C@@H](O)[C@H](n4cnc5c(N)ncnc54)O[C@@H]3COP(=O)(S)O[C@H]3[C@@H](O)[C@H](n4cnc5c(N)ncnc54)O[C@@H]3CO)[C@@H](OP(=O)(S)OC[C@H]3O[C@@H](n4ccc5c(=O)[nH]c(N)nc54)[C@H](O)[C@@H]3OP(=O)(S)OC[C@H]3O[C@@H](n4cnc5c(N)ncnc54)[C@H](O)[C@@H]3OP(=O)(S)OC[C@H]3O[C@@H](n4ccc(=O)[nH]c4=O)[C@H](O)[C@@H]3OP(=O)(S)OC[C@H]3O[C@@H](n4ccc(=O)[nH]c4=O)[C@H](O)[C@@H]3OP(=O)(S)OCC(O)COP(=O)(S)O[C@H]3[C@@H](O)[C@H](n4ccc(=O)[nH]c4=O)O[C@@H]3COP(=O)(S)O[C@H]3[C@@H](O)[C@H](n4ccc(=O)[nH]c4=O)O[C@@H]3COP(=O)(S)O[C@H]3[C@@H](O)[C@H](n4cnc5c(N)ncnc54)O[C@@H]3COP(=O)(S)O[C@H]3[C@@H](O)[C@H](n4ccc5c(=O)[nH]c(N)nc54)O[C@@H]3COP(=O)(S)O[C@H]3[C@@H](O)[C@H](n4ccc(N)nc4=O)O[C@@H]3COP(=O)(S)O[C@H]3[C@@H](O)[C@H](n4cnc5c(N)ncnc54)O[C@@H]3COP(=O)(S)O[C@H]3[C@@H](O)[C@H](n4ccc5c(=O)[nH]c(N)nc54)O[C@@H]3COP(=O)(S)O[C@H]3[C@@H](O)[C@H](n4ccc(=O)[nH]c4=O)O[C@@H]3COP(=O)(S)O[C@H]3[C@@H](O)[C@H](n4ccc5c(=O)[nH]c(N)nc54)O[C@@H]3COP(=O)(S)O[C@H]3[C@@H](O)[C@H](n4cnc5c(N)ncnc54)O[C@@H]3COP(=O)(S)O[C@H]3[C@@H](O)[C@H](n4cnc5c(N)ncnc54)O[C@@H]3CO)[C@H]2O)c(=O)n1 (some centres undefined) | 123 pg/mL | Active | Active | 254 pg/mL | Active | 46700 pg/mL | 1900 pg/mL | Active | Active | 3090 pg/mL | Active | Active | 400 pg/mL | 55 pg/mL | Active | 6680 pg/mL | 18 pg/mL | 174 pg/mL | Activity (Homo sapiens [20]): Active; Activity (PBMC [21]): 121 pg/mL |
